ChEMBL document CHEMBL1126291 (J Med Chem, 1992)

Key:
Type in all cases: functional
[1] = test system: Leishmania donovani; test: Growth inhibition of Leishmania donovani promastigotes by the compound at […]; details: for inhibition at […]: Leishmania donovani
[2] = test system: Leishmania donovani; test: Growth inhibition of Leishmania donovani promastigotes by the compound at 1.3 uM
In short: (§1)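 Seeded at 0.5 × 10^6 cells per well. Compounds added a few hours later in water. Cells counted by hemacytometer after 3 days, against untreated cultures. Duplicates.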

[3] = test system: Leishmania donovani; test: Growth inhibition of Leishmania donovani promastigotes by the compound at 14 uM; in short: as §1

Nc1ncnc2c1ncn2[C@@H]1O[C@H](C[C@@H](N)CC[C@H](N)C(=O)O)[C@@H](O)[C@H]1O (stereo in doubt; form 2) [SINEFUNGIN]
Inhibition [1]: 88%

Nc1ncnc2c1ncn2[C@@H]1O[C@H](C[C@H](N)CC[C@H](N)C(=O)O)[C@@H](O)[C@H]1O
inhibition at […] [1]: 34% | inhibition at 1.3 µM [2]: 91%

NC(CC[C@H](N)C(=O)O)C[C@H]1OC(n2ccc(=O)[nH]c2=O)[C@H](O)[C@@H]1O (stereo partly specified)
inhibition at 14 µM [3]: 20%

Nc1ncnc2c1ncn2[C@@H]1O[C@H](C[C@@H](N)CC[C@H](N)C(=O)O)[C@@H](O)[C@H]1O (stereo in doubt; form 1) [SINEFUNGIN]
inhibition at […] [1]: 100%

NC(CC[C@H](N)C(=O)O)C[C@H]1OC(N2CCC(=O)NC2=O)[C@H](O)[C@@H]1O (stereo partly specified)
inhibition at 14 µM [3]: 19%
